Cl transport mod: KCC2 cotransporter modulators, thallium flux, primary screen, cell-based, HEK293 KCC2, FluoZin-2 fluorescence, MLSMR; B-score of Tl+ flux slope (higher = more flux/activation; lower = inhibition) at 10 µM; KCC2 cells, thallium flux FluoZin-2 fluorescence; Solute carrier family 12 member 5 (Homo sapiens), Q9H2X9; hit rate 2.2% among 190,000;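 active = thallium flux slope and its plate-corrected score both differing from the plate sample mean at a set confidence after two filtering rounds, in either direction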;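 note: slope of fluorescence scaled to starting intensity during 10 to 20 s after thallium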
Target sequence (Q9H2X9 whole entry, looked up): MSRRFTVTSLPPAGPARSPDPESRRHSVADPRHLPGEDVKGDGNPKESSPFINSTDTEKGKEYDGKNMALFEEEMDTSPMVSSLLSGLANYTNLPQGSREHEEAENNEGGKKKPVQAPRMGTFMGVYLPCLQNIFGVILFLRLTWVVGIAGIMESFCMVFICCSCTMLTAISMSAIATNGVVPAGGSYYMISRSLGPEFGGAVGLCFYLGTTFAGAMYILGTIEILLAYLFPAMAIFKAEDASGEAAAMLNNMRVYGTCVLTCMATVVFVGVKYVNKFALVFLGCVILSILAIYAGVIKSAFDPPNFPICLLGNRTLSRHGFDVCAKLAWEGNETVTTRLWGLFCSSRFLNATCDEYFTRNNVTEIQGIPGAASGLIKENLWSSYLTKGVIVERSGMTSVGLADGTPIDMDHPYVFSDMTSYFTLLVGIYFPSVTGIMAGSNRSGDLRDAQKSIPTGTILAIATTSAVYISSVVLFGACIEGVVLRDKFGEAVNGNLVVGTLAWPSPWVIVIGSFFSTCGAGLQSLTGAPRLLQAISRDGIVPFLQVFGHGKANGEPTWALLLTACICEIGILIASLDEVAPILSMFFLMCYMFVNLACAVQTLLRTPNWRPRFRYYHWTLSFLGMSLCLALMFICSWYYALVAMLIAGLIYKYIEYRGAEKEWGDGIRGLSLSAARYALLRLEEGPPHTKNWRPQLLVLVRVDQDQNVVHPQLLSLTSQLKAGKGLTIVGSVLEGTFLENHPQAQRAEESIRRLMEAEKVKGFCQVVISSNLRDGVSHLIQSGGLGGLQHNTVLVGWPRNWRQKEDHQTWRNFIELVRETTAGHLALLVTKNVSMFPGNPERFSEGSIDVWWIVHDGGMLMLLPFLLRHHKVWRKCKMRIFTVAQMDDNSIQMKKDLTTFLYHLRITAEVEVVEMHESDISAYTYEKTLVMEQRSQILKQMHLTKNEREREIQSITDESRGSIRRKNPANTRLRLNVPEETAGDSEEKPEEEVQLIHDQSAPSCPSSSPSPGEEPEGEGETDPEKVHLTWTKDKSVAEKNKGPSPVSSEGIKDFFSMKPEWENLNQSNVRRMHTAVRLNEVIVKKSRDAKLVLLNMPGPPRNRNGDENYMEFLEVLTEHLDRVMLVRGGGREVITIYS
RGS4 inh: RGS4 inhibitors, primary screen, cell-based, HEK293 M3R inducible RGS4, calcium flux | Regulator of G-protein signaling 4 (Homo sapiens), P49798 | Fluo-4 calcium flux; active compounds read high; triggered by carbachol at its EC20 | B-score at 10 µM | hit rate 0.45% among 310,000 | AID 463165, 2010;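 active = B-score, a plate-corrected calcium signal, over three deviations above library mean, with baseline fluorescence within five deviations of library mean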;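 note: RGS4 expression induced by doxycycline in cells with stable M3 receptor; B-score is computed from the integrated fluorescence ratio over baseline after carbachol; higher B-score means a larger calcium signal and so more RGS4 inhibition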
RGS4 act: RGS4 potentiators or activators, primary screen, cell-based, HEK293 M3R inducible RGS4, calcium flux. AID 463111, 2010. carbachol calcium flux Fluo4; active compounds read low. hit rate 0.92% among 310,000. B-score at 10 µM;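 active = B-score of the integrated calcium signal more than 4 SD below the library mean, with starting fluorescence not abnormally high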;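 note: negative B-score means reduced calcium response which marks RGS4 activation or potentiation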
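Assay system: Inducible-RGS4 HEK293 cells carrying M3 receptor | Schedule: Compound preincubation 20 min at room temperature before agonist | Signal: Kinetic calcium fluorescence imaging with Fluo4-AM dye, 2 µM | Read-out basis: B score from integrated fluorescence ratio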
MrgX1 PAM: positive allosteric modulators of MrgX1, primary screen, HEK293 cells, Fluo-4 calcium flux. Mas-related G-protein coupled receptor member X1 (Homo sapiens), Q96LB2. hit rate 0.63% among 310,000. FDSS; active compounds read high. AID 588675, 2011. B-score at 10 µM;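 active = plate-corrected calcium response at least 3 library SD above typical, normal starting fluorescence, not activating the receptor alone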;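 note: compound read alongside a low EC10 to EC30 dose of BAM8-22 agonist; peak minus trough fluorescence over baseline measured at the second addition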
MrgX1 ag: agonists of human MrgX1 receptor, primary screen, HEK293 cells, Fluo-4 calcium flux; Fluo-4 calcium fluorescence, agonist mode; active compounds read high; B-score at 10 µM; hit rate 0.44% among 310,000; AID 588627, 2011;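 active = calcium response B-score plate-corrected fluorescence ratio at least 3 library SD, with starting fluorescence B-score inside 5 SD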
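Material: MrgX1-expressing HEK293 cells / Dosing: compound as first of three additions / Incubation: overnight seeding, then 1 h dark dye loading / Signal: Fluo-4 NW calcium fluorescence / Evaluation: B-scored fluorescence response ratio / Benchmarks: positive and negative control wells on each plate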
MrgX1 antag: antagonists of human MrgX1 receptor, primary screen, HEK293 cells, Fluo-4 calcium flux; hit rate 1.3% among 310,000; Mas-related G-protein coupled receptor member X1 (Homo sapiens), Q96LB2; BAM8-22 antagonism; active compounds read low; B-score at 10 µM; AID 588676, 2011;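 active = calcium-response B-score plate-corrected more than 3 library SD below zero, starting fluorescence within 5 deviations, no agonist response on first addition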;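 note: peak minus trough fluorescence over baseline after final BAM8-22 challenge near maximal dose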
KCC2 secondary: KCC2 modulators in sodium-free buffer, confirmation, cell-based, HEK293 KCC2, thallium flux, secondary assay; hit rate 15% among 3,700; shares compounds with Cl transport mod; normalised thallium flux (F/F0 slope) at 10 µM; FluoZin2 fluorescence; active compounds read high;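 active = thallium flux slope above the same plate's solvent-only control mean plus 3 SD; inconclusive = the two replicate wells disagree; inactive = no significant difference from solvent-only control wells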
KCC2 bumet counter: thallium flux persisting under bumetanide in KCC2 cells, confirmation, counter-screen for KCC2 modulator project, cell-based, HEK293 KCC2, FluoZin2, secondary assay 3 | normalized thallium flux at 10 µM | AID 1714, 2009 | hit rate 49% among 3,700 | shares compounds with Cl transport mod | HEK293-KCC2 + bumetanide/ouabain; active compounds read high;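 active = thallium entry rate above the same plate's blocked-transporter control wells by more than 3 SD; inconclusive = the two repeat wells disagree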;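 note: raw slope of fluorescence over initial fluorescence between 10 and 20 s after thallium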
KCC2 secondary2: KCC2 modulators without ouabain present, confirmation, cell-based, HEK293 KCC2, thallium flux, FluoZin2, secondary assay 2; thallium flux FluoZin2 fluorescence; actives lie on both sides; F/F0 rise rate, 10–20 s post-thallium; hit rate 23% among 3,700; AID 1715, 2009; shares compounds with Cl transport mod; normalized thallium flux at 10 µM;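 active = thallium flux slope more than 3 SD above or below the plate's solvent-only control mean, mostly below; inconclusive = the two repeat wells disagreed; inactive = no significant shift from solvent-only controls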;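 note: raw slope with 0.1% DMSO as baseline and bumetanide as block control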
HEK293 Tl flux: thallium flux modulation in parental HEK cells, confirmation, counter-screen for KCC2 modulator project, cell-based, counterscreen 1. shares compounds with Cl transport mod. HEK293 parental cells, thallium flux FluoZin2, ouabain; baseline-ratio fluorescence slope, 10–20 s after thallium. thallium flux rate (normalised fluorescence) at 10 µM. hit rate 46% among 3,700;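 active = thallium flux rate significantly above the same plate's solvent-only control wells, beyond their mean plus 3 SD; inconclusive = the two replicate wells gave conflicting results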
KCC2 retest ouab: KCC2 inhibitors and activators, ouabain retest, confirmation, HEK-KCC2 cells. shares compounds with Cl transport mod. HEK293-KCC2, thallium flux FluoZin2 fluorescence; bidirectional: low = inhibitor, high = activator. raw Tl+ flux slope (below DMSO = inhibition, above = activation) at 10 µM. hit rate 48% among 3,700;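 active = thallium flux slope beyond 3 SD from same-plate DMSO control mean in most replicates, usually higher, sometimes lower; inconclusive = repeat tests gave conflicting results; inactive = no significant difference from controls in most replicates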;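 note: slope of initial-normalized fluorescence between seconds 10 and 20 after thallium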
HEK293 Tl flux2: native HEK Tl+ uptake effects, second counter-screen – HEK cells, counterscreen 2, counter-screen for KCC2 modulator project, confirmation | shares compounds with Cl transport mod | hit rate 33% among 3,700 | thallium flux slope at 10 µM | HEK293 parental, thallium flux FluoZin-2 fluorescence slope | AID 1718, 2009;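 active = thallium flux slope above the same plate's solvent-control mean plus 3 SD in both duplicate wells; inconclusive = duplicate wells that disagreed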;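 note: run without ouabain in cells lacking the KCC2 cotransporter; slope of fluorescence scaled to its starting value between 10 and 20 s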
Active calls of the source: *; i = inactive; ? = inconclusive; . = no result given. In the library only some 4.7% were active in any assay of this set; here they are far more common.

SMILES | Cl transport mod | RGS4 inh | RGS4 act | MrgX1 PAM | MrgX1 ag | MrgX1 antag | KCC2 secondary | KCC2 bumet counter | KCC2 secondary2 | HEK293 Tl flux | KCC2 retest ouab | HEK293 Tl flux2
CC(C)c1ccc(NC(=O)c2cc(S(=O)(=O)N3CCCCC3)c[nH]2)cc1 | . | i | i | i | i | i | . | . | . | . | . | .
Cc1ccc(-c2cc(C(F)F)n3ncc(C(=O)N4CCc5ccccc54)c3n2)cc1 | 0.21 | i | i | i | i | i | . | . | . | . | . | .
Cc1ccc(C(=O)N/N=C/c2ccc([N+](=O)[O-])s2)cc1 | 6.6* | i | i | i | i | i | 0.0077 | 0.015* | 0.029 | 0.016* | ? | ?
CCOc1ccc2[nH]c(C)c(CN3CCCCCC3)c(=O)c2c1 | . | i | i | i | i | i | . | . | . | . | . | .
CCOC(=O)N1CCN(C(=O)c2cc3n(n2)C(C(F)(F)F)CC(c2ccc4c(c2)OCO4)N3)CC1 (configuration not stated) | . | i | i | i | i | i | . | . | . | . | . | .
COC(C[C@@H]1O[C@@H]1[C@H](O)[C@H](C)OCc1ccccc1)OC | . | i | i | . | . | . | 0.015 | 0.004 | 0.03 | 0.0073 | 0.016 | 0.011
Cc1c(NC2=C(Cl)C(=O)N(c3ccccc3)C2=O)c(=O)n(-c2ccccc2)n1C | -4.4* | i | i | i | i | i | ? | 0.0069 | 0.035 | 0.0045 | 0.021 | 0.011
O=C(COC(=O)CCC1CCCC1)Nc1cccc(S(=O)(=O)N2CCOCC2)c1 | . | i | i | i | i | i | . | . | . | . | . | .
O=C(CN1CCC(NC(=O)c2cccc(F)c2)CC1)NCc1ccccc1F | . | i | i | i | i | i | 0.0089 | 0.0068 | 0.031 | 0.0073 | 0.033 | 0.01
O=C(CO/N=C/c1c(Cl)cccc1Cl)NNC(=O)c1ccc(Cl)cc1 | 6.7* | i | i | i | i | i | 0.0097 | 0.013* | 0.034 | ? | 0.021 | 0.012
Cc1cccc(C)c1-n1cccc1/C=C1\SC(=S)N(c2cccc(C(=O)O)c2)C1=O | -4.5* | i | -7.6* | i | i | i | 0.0062 | 0.004 | 0.029 | 0.0054* | 0.015* | 0.0083*
CCc1nc(CN(C)C(=O)C2CCC(=O)N(Cc3cccc(F)c3)C2)no1 (configuration not stated) | . | i | i | i | i | i | . | . | . | . | . | .
COCCNc1cc(C)c(C#N)c2nc3ccccc3n12 | -0.88 | i | i | i | i | i | 0.01 | ? | 0.03 | 0.0071 | 0.034 | ?
CCN(CC)S(=O)(=O)c1ccc(Cl)c(OC)c1 | . | i | i | i | i | i | 0.008 | 0.0051 | 0.029 | 0.0065 | 0.02 | 0.0087
CCc1ccc(NC(=O)CCC(=O)Nc2nnc(C(F)(F)F)s2)cc1 | . | i | i | i | i | i | . | . | . | . | . | .
Cc1ccc(S(=O)(=O)NC2=NCN(Cc3ccccc3)CN2)cc1 | -3.3* | i | i | i | i | i | 0.0084 | 0.0061 | 0.033 | 0.0078 | ? | 0.011
CC(=O)Nc1ccc(S(=O)(=O)Nc2c(C)nn(-c3ccccc3)c2C)cc1 | . | i | i | i | i | i | 0.0067 | 0.0043 | 0.03 | ? | 0.016 | 0.009
CSCCC(NC(=O)c1ccc([N+](=O)[O-])cc1Cl)C(=O)OCC(=O)NCCCc1ccccc1 (configuration not stated) | -4.3* | i | i | i | i | i | 0.0056 | ? | 0.026* | 0.0071 | ? | 0.01
CCOC(=O)C1CCN(C2CC(=O)N(c3cccc(Cl)c3)C2=O)CC1 (configuration not stated) | 3* | i | i | i | i | i | 0.0084 | 0.0085* | 0.032 | 0.0075 | 0.022 | 0.0098
O=C(NN=C1CCCC1)c1sc2ccccc2c1Cl | 11* | i | i | i | i | i | 0.0057 | 0.023* | 0.031 | 0.022* | ? | 0.019*
Cc1oc2c(CN3CCCC(C)C3)c(O)ccc2c(=O)c1-c1ccccc1 (configuration not stated) | . | i | i | i | i | i | . | . | . | . | . | .
CC(C)(C)c1ccc(C(=O)NCC(=O)N2CCCCCC2)cc1 | . | i | i | i | i | i | . | . | . | . | . | .
O=C(NNc1ccccc1[N+](=O)[O-])Nc1cccc(Cl)c1 | 0.52 | i | i | i | i | i | . | . | . | . | . | .
COC(=O)CCc1c(COC(C)=O)[nH]c(C(=O)OCc2ccccc2)c1C | . | i | i | i | i | i | . | . | . | . | . | .
C/C(=N\NC(=S)Nc1cccc(C)c1)c1cc2ccccc2o1 | 26* | i | i | i | i | i | 0.0064 | 0.077* | 0.051* | 0.038* | 0.058* | 0.041*
COc1ccc(/C=N/NC(=S)Nc2ccccc2)cc1 | 9.1* | i | i | i | i | i | 0.0094 | 0.031* | 0.032 | 0.01* | ? | 0.0095

Assay outcomes (PubChem BioAssay)
